EphB4 ephrin blk – EphB4-ephrin-B2 interaction antagonists, primary screen, biochemical, TNYL-RAW peptide probe, fluorescence polarization. Ephrin type-B receptor 4 (Homo sapiens), P54760. EphB4 LBD / TNYL-RAW-Alexa532 peptide. inhibition, % at 7 µM. 0.15% of 97,000 active;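 active = inhibition above the screen-wide mean inhibition plus 3 SD, cut at about 15% in these data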;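 note: 0% = DMSO wells and 100% = excess unlabeled TNYL-RAW peptide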
PostGolgi yeast – phenotypic screen on post-Golgi transport, primary screen. post-Golgi transport phenotypic cell assay. inhibition, % at 10 µM. 0.9% of 98,000 active;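 note: yeast cells grown in 1536-well plates; yeast grown about 18 h at 30C before absorbance read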
Rev-RRE block – HIV-1 Rev-RRE binding inhibitors, primary screen, biochemical, FRET, protein-RNA interaction. inhibition, % at 8 µM. P05866. AID 704, 2007. 0.79% of 97,000 active. Rev peptide-RRE RNA binding;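 active = inhibition above the screen-wide mean plus 3 SD, cut at about 35% in these data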;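 note: 0% = median DMSO wells and 100% = median Neomycin B control wells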
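Assay system: Rev peptide and RRE RNA, both fluorescently labelled; times: 5 min preincubation and 15 min binding, 25 °C; detection: FRET, ex 480 nm, em 540 and 671 nm; read-out basis: % inhibition from 671/540 nm acceptor-to-donor ratio, scaled between controls; benchmarks: DMSO low control, neomycin B high control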
PLK1 kinase inh – human PLK1 kinase inhibitors, primary screen, biochemical, TR-FRET; recombinant PLK1 kinase, TR-FRET peptide phosphorylation; inhibition, % at 10 µM; Serine/threonine-protein kinase PLK1 (Homo sapiens), P53350; 0.53% of 97,000 active;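 active = inhibition of 50% or more in the single-concentration screen; inactive = inhibition below 50%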;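 note: 0% = DMSO max control and 100% = H-89 dihydrochloride min control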
PostGolgi ctrl – growth inhibition of yeast control strain, primary screen, counter-screen for post-Golgi transport modulator project; efflux-deficient yeast background strain, growth absorbance A615, 16 h; inhibition, % at 10 µM; 5% of 98,000 active
Plk1 PBD FP – Plk1 polo box domain binding inhibitors, primary screen, biochemical, fluorescence polarization. Serine/threonine-protein kinase PLK1 (Homo sapiens), P53350. Plk1 PBD phosphopeptide binding. inhibition, %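 (tested at about 20 µM)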. 0.13% of 97,000 active. AID 693, 2007; in the data active = inhibition above about 34%, passing the limit was not always enough
An asterisk follows results filed as active; x = not tested or not shown. The list is not random: actives were taken first. Their share in the collection is about 6.4%. Cut-off read from the data, not from the text of the source, unless noted: active = inhibition above about 30%; inactive = the rest.

SMILES | EphB4 ephrin blk | PostGolgi yeast | Rev-RRE block | PLK1 kinase inh | PostGolgi ctrl | Plk1 PBD FP
C=CCSC1=C(C#N)C(c2ccc(C(C)C)cc2)CC(=O)N1 (centres undefined) | -6 | -2 | 10 | -1 | 38* | 9
O=C(CN1CCN(Cc2ccccc2F)C1=O)NCc1ccco1 | 0 | -7 | 1 | 2 | 0 | -22
CCOc1[nH]n(-c2ccc(Cl)cc2)c(=O)c1C=Nc1ccc(Cl)cc1 | 7 | -2 | 3 | 2 | 6 | -3
O=C(CN1CCCC1)N1CCCc2c1c(=O)oc1ccc(OCc3ccccc3)cc21 | 3 | 22 | 10 | -4 | 36* | -24
O=C(NCc1ccc(Cl)cc1)c1ccccc1Oc1ccccc1 | 10 | -8 | 16 | -3 | 33* | 25
COc1cccc(C2CC(=O)NC(SC)=C2C#N)c1 (centres undefined) | 0 | -8 | 9 | 69* | 3 | -1
FC(F)(F)c1cccc(Cn2nnnc2-c2cccc(C(F)(F)F)c2)c1 | 7 | 2 | 22 | -9 | 13 | -21
CCOC(=O)c1c(N)sc(C(O)(C(F)(F)F)C(F)(F)F)c1-c1ccccc1 | -1 | 3 | 25 | -8 | 32* | 7
CC(C)(C)Nc1nc(NC(C)(C)C)nc(-n2ccnc2)n1 | 0 | 0 | 3 | -14 | 33* | -31
COc1ccccc1/C=N/N(C(C)=O)c1nc(-c2ccc(F)cc2)cs1 | -7 | 1 | 3 | -4 | 7 | 18
CN(C)/C=C/C(=O)c1cccc(Cl)c1 | 1 | 0 | 9 | -1 | 45* | -3
COc1ccc(C2C(C#N)=C(N)N3C(=C2C#N)Sc2ccccc23)cc1 (centres undefined) | x | -8 | x | x | 30* | x
O=C1CN(C(=O)CN2CCCC2)C(c2ccccc2)c2cc(Br)ccc2N1 (centres undefined) | 10 | 0 | 4 | -8 | 0 | 2
CCC(C)(C)n1nnnc1C(c1ccncc1)N1CCC(Cc2ccccc2)CC1 (centres undefined) | 1 | 2 | 0 | -4 | 14 | 11
COc1cc(C)nc2nc(SCc3ccccc3)nn12 | -6 | 4 | 1 | -6 | 4 | 7
CC(C(=O)Nc1ccccc1Sc1ccccc1)N(c1ccccc1)S(C)(=O)=O (centres undefined) | 0 | -4 | 11 | -12 | 23 | -2
CCOC(=O)C1CCN(C(c2cccc(F)c2)c2sc3nc(C)nn3c2O)CC1 (centres undefined) | x | 5 | x | x | 37* | x
CCn1c2ccccc2c2nc3ccccc3nc21 | 4 | -4 | 15 | -7 | 34* | -9
CC(=O)NN1C(=O)c2ccc(Oc3cccc([N+](=O)[O-])c3)cc2C1=O | 13 | 6 | 4 | -8 | 7 | 17
COc1ccc(/C=N/NC(=O)c2ccn[nH]2)cc1COc1ccc(F)cc1 | 6 | -6 | 14 | -3 | -3 | 0
O=C(OCC(=O)N1CCN(C(=O)c2ccco2)CC1)c1ccccc1OCc1ccccc1 | 1 | -1 | 5 | -7 | -2 | -6
Cc1c(C)n(C(=O)CSc2nc3ccccc3[nH]2)c2ccccc12 | -5 | -2 | 11 | -3 | 31* | -13
Cn1cnnc1SCC(=O)Nc1ccc2nc(SCc3cccc4ccccc34)sc2c1 | 17* | -3 | 1 | -12 | 0 | -12
O=C1Cc2ccccc2C(=O)N1Cc1ccccc1 | 1 | 2 | 4 | -2 | 5 | -8
CCOC(=O)C1CCN(C(=O)CS(=O)Cc2nc(-c3ccc(C)cc3)oc2C)CC1 (centres undefined) | -4 | 0 | 6 | -8 | -1 | -18
SMILES | EphB4 ephrin blk | PostGolgi yeast | Rev-RRE block | PLK1 kinase inh | PostGolgi ctrl | Plk1 PBD FP
CC(=O)c1ccc(OCC(O)CN2CCN(CC(O)COc3ccc(C(C)=O)cc3)CC2)cc1 (centres undefined) | -3 | x | 2 | -9 | x | 6
COC(=O)c1ccc(Oc2c(C(F)(F)F)oc3c(CN4CCN(C)CC4)c(O)ccc3c2=O)cc1 | 1 | -4 | 2 | -14 | 35* | -14
O=S(=O)(O)c1nc2ccccc2n1Cc1ccccc1 | -4 | -12 | 4 | 16 | 14 | -23
Cc1cc(C)cc(-n2c(C)cc(/C=N/NC(=O)CSc3ncccn3)c2C)c1 | -6 | 41* | -6 | -11 | 18 | -7
Cc1cc(C(F)(F)F)c2sc(N)nc2n1 | 2 | 4 | 13 | -7 | 11 | 6
O=C(Cn1cnc2ccccc21)NC(c1ccccc1)c1ccccc1 | 4 | 0 | 6 | -5 | 12 | 1
Cc1ccc(N=c2oc3cc(O)ccc3cc2C(N)=O)cc1 | -2 | 30* | 21 | -2 | 58* | -10
Cc1ccc(S(=O)(=O)NC(C)(C)CSc2nnc(N)s2)cc1 | -7 | -5 | 6 | -15 | 12 | -17
O=C1c2ccccc2C(=O)c2c1oc(C(F)(F)F)c2C(=O)c1ccccc1 | 4 | 104* | 16 | -4 | 56* | -9
CCC1(C)Cc2ccccc2C(Nc2c(C)n(C)n(-c3ccccc3)c2=O)=N1 (centres undefined) | 10 | -12 | 6 | -7 | 4 | 22
O=C(OCn1ncc(Br)c(Br)c1=O)c1ccc(F)cc1 | -1 | 107* | -2 | -19 | 46* | -15
CCCCc1c(C)nn(-c2nnc3c4ccccc4n(CC)c3n2)c1C | 5 | 4 | 5 | -11 | 58* | 17
CCOc1cc(C2C(C#N)=C(N)SC(N)=C2C#N)ccc1OCCN1CCOCC1 | 9 | 1 | 75* | 3 | 6 | -90
COc1ccc(C2=[N+]([O-])C(C)(C)N(O)C2C)cc1 (centres undefined) | 1 | x | 3 | -10 | x | 19
COc1ccc(OC)c(C2C(C(N)=O)=C(C)Nc3nc(CCCO)nn32)c1 (centres undefined) | 6 | 2 | 12 | -10 | 11 | 19
CN(C(=O)CSc1nnc(Nc2ccccc2)s1)c1c(N)n(Cc2ccccc2)c(=O)[nH]c1=O | 7 | -5 | 13 | -14 | 6 | 6
CCC1C2CN(C(C)=O)CC=C2C(C#N)=C(N)C1(C#N)C#N (centres undefined) | -1 | 18 | 9 | -9 | -6 | -5
C=CCn1c(C)cc(C(=O)CSc2nnc(NCc3ccccc3)s2)c1C | 6 | 62* | 6 | -1 | 96* | 12
O=C1CC(O)(C(F)(F)F)Oc2c1ccc1ccccc21 (centres undefined) | 6 | 5 | 8 | 2 | 37* | -6

Source: PubChem BioAssay (several laboratories)
